Source: ChEMBL document CHEMBL1926530, “Novel pyrazolo[1,5-a]pyridines as p110α-selective PI3 kinase inhibitors: Exploring the benzenesulfonohydrazide SAR” (Bioorg Med Chem, 2012)
Values after ≈ are worked out from the molar mass of the structure shown.

Experiments:
[1] = target: Mitogen-activated protein kinase 14 (Homo sapiens) (UniProt Q16539); experiment: Inhibition of p38alpha assessed as residual activity at 1 uM
[2] = Cmax in CD1 mouse at 10 mg/kg, ip; format: ADME, organism-based; set-up: dose 10 mg/kg, route intraperitoneal; conditions: in vivo
Procedure, shortened: (§1)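 Age-matched specific pathogen-free male CD-1 mice; single 10 mg/kg i.p. dose in 5% DMSO, 45% PEG-400, 20% 2-hydroxypropyl-β-cyclodextrin, 30% water. Blood sampled at multiple times post-dose; plasma taken after centrifugation (10 min, 6000 rpm, 20 °C). Plasma analysed by LC-MS/MS; parameters from non-compartmental analysis.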

[3] = Cytotoxicity against human NZB5 cells assessed as inhibition of [3H]thymidine incorporation measured after 5 days; format: functional, cell-based
Procedure, shortened: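 Early-passage lines grown in α-MEM with insulin, transferrin, selenite and 5% FBS. Wells seeded with 1000 cells; inhibitor in dilution steps up to a maximum of 20. Five days under 5% O₂/5% CO₂/90% N₂, ³H-thymidine added for the last 6 h. Duplicates per dose; fit y = y₀ + ae^−bx; IC50 = 50% reduction in incorporation.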

[4] = target: Misshapen-like kinase 1 (Homo sapiens) (UniProt Q8N4C8); experiment: Inhibition of MINK1 assessed as residual activity at 1 uM
[5] = target: Insulin receptor (Homo sapiens) (UniProt P06213); experiment: Inhibition of IR assessed as residual activity at 1 uM
[6] = target: Dual specificity mitogen-activated protein kinase kinase 1 (Homo sapiens) (UniProt Q02750); experiment: Inhibition of MKK1 assessed as residual activity at 10 uM
[7] = target: Dual specificity mitogen-activated protein kinase kinase 1 (Homo sapiens) (UniProt Q02750); experiment: Inhibition of MKK1 assessed as residual activity at 1 uM
[8] = Inhibition of PKA assessed as residual activity at 10 uM
[9] = target: Serine/threonine-protein kinase mTOR (Homo sapiens, UniProt P42345); experiment: Inhibition of mTOR
[10] = Aqueous solubility of the compound; format: physicochemical; conditions: water
Procedure, shortened: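 Solid mixed with water to make 2 mM, sonicated 15 min, centrifuged 13000 rpm for 6 min. Clear supernatant diluted 2-fold with water, recentrifuged and injected on HPLC. Peak area compared with a DMSO standard solution of the compound, correcting for dilution and injection volume.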

[11] = target: Phosphatidylinositol 4,5-bisphosphate 3-kinase catalytic subunit gamma isoform (Homo sapiens, UniProt P48736); experiment: Inhibition of PI3K p110gamma
[12] = target: T1, Phosphatidylinositol 4,5-bisphosphate 3-kinase catalytic subunit delta isoform (Homo sapiens, UniProt O00329); experiment: Inhibition of recombinant PI3K p110delta using L-alpha-phosphatidylinositol as substrate and [gamma33P]ATP after 60 mins by thin layer chromatographic technique
T1 sequence (O00329 whole entry): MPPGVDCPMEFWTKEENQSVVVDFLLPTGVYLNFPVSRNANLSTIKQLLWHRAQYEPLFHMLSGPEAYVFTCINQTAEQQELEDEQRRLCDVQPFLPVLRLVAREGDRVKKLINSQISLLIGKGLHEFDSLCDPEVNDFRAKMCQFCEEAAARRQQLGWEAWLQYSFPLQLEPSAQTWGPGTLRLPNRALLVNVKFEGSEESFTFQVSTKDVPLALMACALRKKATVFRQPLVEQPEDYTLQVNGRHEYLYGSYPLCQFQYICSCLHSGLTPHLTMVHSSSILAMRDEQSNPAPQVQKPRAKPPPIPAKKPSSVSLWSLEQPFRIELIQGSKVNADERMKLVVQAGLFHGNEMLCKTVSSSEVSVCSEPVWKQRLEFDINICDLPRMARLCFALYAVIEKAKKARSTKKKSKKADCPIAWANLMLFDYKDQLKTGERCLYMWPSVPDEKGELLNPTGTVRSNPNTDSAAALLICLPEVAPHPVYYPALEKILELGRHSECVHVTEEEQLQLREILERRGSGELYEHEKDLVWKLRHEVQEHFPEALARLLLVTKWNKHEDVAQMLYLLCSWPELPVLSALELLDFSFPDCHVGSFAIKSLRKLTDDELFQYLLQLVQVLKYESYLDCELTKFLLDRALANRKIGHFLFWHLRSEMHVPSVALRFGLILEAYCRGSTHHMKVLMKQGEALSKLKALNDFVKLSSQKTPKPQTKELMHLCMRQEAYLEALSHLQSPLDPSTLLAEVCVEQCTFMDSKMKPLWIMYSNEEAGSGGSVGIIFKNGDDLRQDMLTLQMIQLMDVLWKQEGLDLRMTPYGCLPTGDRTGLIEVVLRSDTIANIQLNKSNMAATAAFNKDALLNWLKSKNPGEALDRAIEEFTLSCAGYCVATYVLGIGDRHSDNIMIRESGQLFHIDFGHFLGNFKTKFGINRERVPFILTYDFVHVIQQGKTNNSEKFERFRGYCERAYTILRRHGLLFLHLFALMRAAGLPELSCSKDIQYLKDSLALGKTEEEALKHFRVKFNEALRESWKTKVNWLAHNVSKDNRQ
Procedure, shortened: (§2)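 In-house recombinant enzyme (0.1 µg) with L-α-phosphatidylinositol in 40 mM Tris-HCl pH 7.4, 200 mM NaCl, 1 mM EDTA; DMSO 1% final. Started with 5 mM MgCl₂, 100 µM ATP plus [γ-³³P]ATP; 1 h at room temperature, stopped with 1 M HCl. Lipids extracted, separated by TLC, phosphorimaged. Nine inhibitor concentrations; two experiments, IC50 averaged.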

[13] = target: High affinity nerve growth factor receptor (Homo sapiens) (UniProt P04629); experiment: Inhibition of TrkA assessed as residual activity at 1 uM
[14] = target: Ribosomal protein S6 kinase alpha-1 (Homo sapiens) (UniProt Q15418); experiment: Inhibition of RSK1 assessed as residual activity at 1 uM
[15] = Inhibition of PKA assessed as residual activity at 1 uM
SK-OV-3 = experiment: Antitumor activity against human SKOV3 cells xenografted in nude NIH3 mouse assessed as tumor growth delay at 30 mg/kg, ip QD administered for 14 days relative to untreated control; format: functional; conditions: SK-OV-3, ip, 336 h, route intraperitoneal, read-out: GI
Procedure, shortened: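 Female NIH III nude mice (age-matched, SPF) inoculated s.c. with 5 × 10⁶ SK-OV-3 cells in PBS. Dosing from ~150 mm³ tumours, 30 mg/kg i.p. q.d. for 14 days in 7.5% DMSO/42.5% PEG-400/20% 2-hydroxypropyl-β-cyclodextrin/30% water; vehicle controls. Volume (L × w²) × π/6 three times weekly; bodyweight daily; culled above 20% weight loss; 1-way ANOVA, Holm–Sidak.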

[16] = Tmax in CD1 mouse at 10 mg/kg, ip; format: ADME, organism-based; set-up: dose 10 mg/kg, route intraperitoneal; conditions: in vivo; procedure, shortened: as §1
[17] = target: Phosphatidylinositol 4,5-bisphosphate 3-kinase catalytic subunit alpha isoform (Homo sapiens, UniProt P42336); experiment: Inhibition of recombinant PI3K p110alpha using L-alpha-phosphatidylinositol as substrate and [gamma33P]ATP after 60 mins by thin layer chromatographic technique; procedure, shortened: as §2
[18] = target: High affinity nerve growth factor receptor (Homo sapiens) (UniProt P04629); experiment: Inhibition of TrkA assessed as residual activity at 10 uM

Sequence of Dual specificity mitogen-activated protein kinase kinase 1 (Homo sapiens) (Q02750 whole entry): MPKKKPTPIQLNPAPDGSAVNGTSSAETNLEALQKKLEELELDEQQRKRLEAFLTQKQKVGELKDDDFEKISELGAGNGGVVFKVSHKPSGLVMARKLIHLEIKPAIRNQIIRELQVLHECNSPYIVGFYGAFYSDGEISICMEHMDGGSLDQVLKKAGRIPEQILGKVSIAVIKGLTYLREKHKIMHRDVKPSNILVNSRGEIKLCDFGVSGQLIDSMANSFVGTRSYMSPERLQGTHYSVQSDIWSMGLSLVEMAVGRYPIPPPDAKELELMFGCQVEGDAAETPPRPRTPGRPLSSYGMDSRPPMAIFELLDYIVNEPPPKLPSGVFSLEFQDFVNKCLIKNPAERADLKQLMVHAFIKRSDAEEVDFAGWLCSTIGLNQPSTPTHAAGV
Sequence of High affinity nerve growth factor receptor (Homo sapiens) (P04629 33-796 limits assumed): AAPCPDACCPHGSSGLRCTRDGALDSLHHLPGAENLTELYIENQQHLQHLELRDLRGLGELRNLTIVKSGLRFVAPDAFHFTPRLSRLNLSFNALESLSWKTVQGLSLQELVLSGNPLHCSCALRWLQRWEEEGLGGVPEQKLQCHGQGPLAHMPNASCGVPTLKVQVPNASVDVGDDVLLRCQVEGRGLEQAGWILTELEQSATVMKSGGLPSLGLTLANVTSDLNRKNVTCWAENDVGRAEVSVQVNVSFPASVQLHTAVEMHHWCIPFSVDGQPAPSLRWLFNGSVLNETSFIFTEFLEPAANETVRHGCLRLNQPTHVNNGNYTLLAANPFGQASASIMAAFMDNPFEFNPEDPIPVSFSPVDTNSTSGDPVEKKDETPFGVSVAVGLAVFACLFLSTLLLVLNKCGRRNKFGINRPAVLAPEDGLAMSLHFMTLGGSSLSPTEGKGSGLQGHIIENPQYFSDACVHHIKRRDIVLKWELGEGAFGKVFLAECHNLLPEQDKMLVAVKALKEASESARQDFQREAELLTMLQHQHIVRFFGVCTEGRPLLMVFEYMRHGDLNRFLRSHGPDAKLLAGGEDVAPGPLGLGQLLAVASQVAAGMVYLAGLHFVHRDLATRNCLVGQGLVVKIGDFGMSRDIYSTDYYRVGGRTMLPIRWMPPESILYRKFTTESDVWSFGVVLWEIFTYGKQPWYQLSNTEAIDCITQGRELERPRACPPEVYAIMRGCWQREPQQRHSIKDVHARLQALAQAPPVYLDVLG
Sequence of Mitogen-activated protein kinase 14 (Homo sapiens) (Q16539 whole entry): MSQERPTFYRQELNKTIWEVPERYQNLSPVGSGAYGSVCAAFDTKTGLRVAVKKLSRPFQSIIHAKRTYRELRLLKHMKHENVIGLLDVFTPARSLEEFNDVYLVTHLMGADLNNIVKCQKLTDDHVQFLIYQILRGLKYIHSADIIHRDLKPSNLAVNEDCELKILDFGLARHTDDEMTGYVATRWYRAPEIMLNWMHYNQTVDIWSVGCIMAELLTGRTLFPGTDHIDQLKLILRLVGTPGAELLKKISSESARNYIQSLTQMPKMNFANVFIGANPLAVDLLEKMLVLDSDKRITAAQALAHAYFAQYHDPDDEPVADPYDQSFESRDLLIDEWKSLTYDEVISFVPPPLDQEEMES
Sequence of Phosphatidylinositol 4,5-bisphosphate 3-kinase catalytic subunit alpha isoform (P42336 whole entry, canonical isoform): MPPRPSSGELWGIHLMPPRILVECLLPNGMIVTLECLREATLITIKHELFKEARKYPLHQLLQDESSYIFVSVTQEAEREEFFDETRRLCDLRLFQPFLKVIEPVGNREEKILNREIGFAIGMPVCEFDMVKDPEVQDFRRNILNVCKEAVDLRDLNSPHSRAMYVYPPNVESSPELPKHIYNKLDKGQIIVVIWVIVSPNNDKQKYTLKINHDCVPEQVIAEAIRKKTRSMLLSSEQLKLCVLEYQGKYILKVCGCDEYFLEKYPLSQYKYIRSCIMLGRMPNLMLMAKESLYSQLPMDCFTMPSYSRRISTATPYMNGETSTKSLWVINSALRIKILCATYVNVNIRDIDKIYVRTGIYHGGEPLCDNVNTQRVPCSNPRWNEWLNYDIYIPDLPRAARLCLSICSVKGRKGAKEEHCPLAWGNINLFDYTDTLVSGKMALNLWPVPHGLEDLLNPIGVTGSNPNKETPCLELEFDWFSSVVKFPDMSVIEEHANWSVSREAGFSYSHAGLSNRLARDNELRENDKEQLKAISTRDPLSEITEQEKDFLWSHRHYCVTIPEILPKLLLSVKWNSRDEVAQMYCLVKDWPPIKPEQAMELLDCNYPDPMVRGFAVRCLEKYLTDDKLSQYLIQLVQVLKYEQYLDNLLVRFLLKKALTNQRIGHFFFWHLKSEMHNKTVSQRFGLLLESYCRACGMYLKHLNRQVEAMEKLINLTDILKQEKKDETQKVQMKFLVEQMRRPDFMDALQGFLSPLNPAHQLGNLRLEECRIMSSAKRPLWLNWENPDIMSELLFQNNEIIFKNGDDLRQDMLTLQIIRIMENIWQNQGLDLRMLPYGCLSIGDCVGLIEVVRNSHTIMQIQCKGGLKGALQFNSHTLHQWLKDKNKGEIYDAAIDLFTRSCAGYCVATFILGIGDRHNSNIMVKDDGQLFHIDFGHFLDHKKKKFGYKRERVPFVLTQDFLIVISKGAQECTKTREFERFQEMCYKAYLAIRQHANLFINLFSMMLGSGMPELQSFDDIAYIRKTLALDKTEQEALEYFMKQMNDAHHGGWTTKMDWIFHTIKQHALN
Sequence of Insulin receptor (Homo sapiens) (P06213 28-758 limits assumed): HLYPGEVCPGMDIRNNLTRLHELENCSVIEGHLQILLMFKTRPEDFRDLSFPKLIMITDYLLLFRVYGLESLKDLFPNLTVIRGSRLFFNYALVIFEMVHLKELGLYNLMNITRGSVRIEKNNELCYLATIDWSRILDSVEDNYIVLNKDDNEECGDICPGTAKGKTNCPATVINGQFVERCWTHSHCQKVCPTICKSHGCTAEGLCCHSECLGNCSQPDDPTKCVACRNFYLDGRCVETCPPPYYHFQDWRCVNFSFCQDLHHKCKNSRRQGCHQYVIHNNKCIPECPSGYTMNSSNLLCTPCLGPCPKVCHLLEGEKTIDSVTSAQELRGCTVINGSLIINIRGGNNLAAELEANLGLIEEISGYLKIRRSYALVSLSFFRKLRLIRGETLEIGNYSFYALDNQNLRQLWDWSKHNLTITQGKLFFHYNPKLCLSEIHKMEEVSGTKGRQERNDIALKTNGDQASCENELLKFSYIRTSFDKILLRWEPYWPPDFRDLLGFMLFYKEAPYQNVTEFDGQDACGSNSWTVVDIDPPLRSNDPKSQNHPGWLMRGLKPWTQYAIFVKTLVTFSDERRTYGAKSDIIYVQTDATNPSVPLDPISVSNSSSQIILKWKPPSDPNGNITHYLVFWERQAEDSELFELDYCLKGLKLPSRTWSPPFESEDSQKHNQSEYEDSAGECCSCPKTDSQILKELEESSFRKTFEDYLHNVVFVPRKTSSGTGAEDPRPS
Sequence of Insulin receptor (Homo sapiens) (P06213 763-1382 limits assumed): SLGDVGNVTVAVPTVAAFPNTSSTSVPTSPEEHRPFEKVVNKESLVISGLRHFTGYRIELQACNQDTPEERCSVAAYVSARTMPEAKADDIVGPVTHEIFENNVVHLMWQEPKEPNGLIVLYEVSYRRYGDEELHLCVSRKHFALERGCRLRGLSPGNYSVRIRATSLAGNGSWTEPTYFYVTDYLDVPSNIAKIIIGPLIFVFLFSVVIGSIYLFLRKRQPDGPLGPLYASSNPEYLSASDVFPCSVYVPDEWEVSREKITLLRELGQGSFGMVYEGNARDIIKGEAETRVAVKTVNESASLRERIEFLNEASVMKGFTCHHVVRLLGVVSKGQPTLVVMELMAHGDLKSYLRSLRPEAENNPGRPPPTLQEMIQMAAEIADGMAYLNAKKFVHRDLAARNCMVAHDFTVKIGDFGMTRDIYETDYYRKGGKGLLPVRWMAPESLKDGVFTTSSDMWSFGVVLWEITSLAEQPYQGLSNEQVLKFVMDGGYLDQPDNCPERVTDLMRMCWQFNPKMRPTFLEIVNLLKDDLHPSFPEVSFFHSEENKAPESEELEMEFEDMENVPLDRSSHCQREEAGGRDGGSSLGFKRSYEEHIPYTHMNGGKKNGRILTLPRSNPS
Sequence of Phosphatidylinositol 4,5-bisphosphate 3-kinase catalytic subunit gamma isoform (P48736 whole entry, canonical isoform): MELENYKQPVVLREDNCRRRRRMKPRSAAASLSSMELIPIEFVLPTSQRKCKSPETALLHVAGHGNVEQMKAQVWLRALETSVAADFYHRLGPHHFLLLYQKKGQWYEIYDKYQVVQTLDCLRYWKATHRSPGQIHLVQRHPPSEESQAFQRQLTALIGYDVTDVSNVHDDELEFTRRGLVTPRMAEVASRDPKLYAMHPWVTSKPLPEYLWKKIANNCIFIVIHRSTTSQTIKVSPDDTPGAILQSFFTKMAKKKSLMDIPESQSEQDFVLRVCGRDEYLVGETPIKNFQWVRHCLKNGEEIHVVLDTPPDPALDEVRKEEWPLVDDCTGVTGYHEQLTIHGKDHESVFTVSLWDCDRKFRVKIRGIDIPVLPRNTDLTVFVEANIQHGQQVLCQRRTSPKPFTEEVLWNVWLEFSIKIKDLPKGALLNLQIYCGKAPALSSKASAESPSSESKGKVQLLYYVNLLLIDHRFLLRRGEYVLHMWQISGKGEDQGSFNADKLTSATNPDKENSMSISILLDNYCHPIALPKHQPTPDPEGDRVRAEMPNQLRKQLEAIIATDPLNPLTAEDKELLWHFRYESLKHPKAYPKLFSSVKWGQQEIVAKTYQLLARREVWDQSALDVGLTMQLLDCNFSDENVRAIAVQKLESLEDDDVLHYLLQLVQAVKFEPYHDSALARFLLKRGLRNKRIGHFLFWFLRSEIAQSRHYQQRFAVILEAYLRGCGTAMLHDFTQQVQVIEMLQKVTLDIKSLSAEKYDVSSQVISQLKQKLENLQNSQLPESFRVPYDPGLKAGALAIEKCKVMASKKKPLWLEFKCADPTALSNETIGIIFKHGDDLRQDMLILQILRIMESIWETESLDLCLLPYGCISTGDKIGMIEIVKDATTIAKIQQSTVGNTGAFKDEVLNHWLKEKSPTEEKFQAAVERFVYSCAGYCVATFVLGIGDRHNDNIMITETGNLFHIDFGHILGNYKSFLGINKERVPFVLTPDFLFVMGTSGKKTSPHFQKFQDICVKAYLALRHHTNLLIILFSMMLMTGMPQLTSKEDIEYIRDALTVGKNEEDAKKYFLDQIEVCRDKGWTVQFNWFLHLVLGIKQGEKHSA

Activity [1]: 59%
Cmax [2]: 7.58 µM
Activity [4]: 16%
Activity [5]: 76%
Activity [6]: 5%
Activity [7]: 65%
Activity [8]: 8%
IC50 [9]: 234 nM
solubility [10]: 1.2 µg/mL (≈ 2.8 µM)
IC50 [11]: 11 nM
IC50 [12]: 54 nM
Activity [13]: 73%
Activity [14]: 18%
Activity [15]: 59%
Tmax [16]: 5 min
IC50 [17]: 1.3 nM
Activity [18]: 15%
SMILES: Cc1ccc([N+](=O)[O-])cc1S(=O)(=O)N(CCO)/N=C/c1cnn2ccc(C#N)cc12
IC50 [3]: 60 nM
inhibition in vivo at 30 mg/kg (SK-OV-3): 49.9%
